Activity calls are given as the source filed them. The calls are words filed in the database; no cut-off is given here.
What was measured:
[1] = tested on: Rattus norvegicus; test: Local anesthetic activity in rat assessed as frequency at 1% administered as base by sciatic nerve block method; format: functional, organism-based
Summary of the method: (§1)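 Rat sciatic nerve block. Solutions are dosed with concentration expressed as base, and the pH of each solution is recorded. Groups are typically 10 rats. Onset is given in min. Frequency is the number of rats blocked out of those tested. Duration is in min, as mean ± SD.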

[2] = tested on: Rattus norvegicus; test: Local anesthetic activity in rat assessed as frequency at 2% administered as base by sciatic nerve block method; format: functional, organism-based; summary of the method: as §1
[3] = tested on: Rattus norvegicus; test: Local anesthetic activity in rat assessed as onset time at 1% administered as base by sciatic nerve block method; format: functional; summary of the method: as §1
[4] = tested on: Rattus norvegicus; test: Local anesthetic activity in rat assessed as onset time at 2% administered as base by sciatic nerve block method; format: functional; summary of the method: as §1
[5] = tested on: Rattus norvegicus; test: Local anesthetic activity in rat assessed as duration of action at 1% administered as base by sciatic nerve block method; format: functional; summary of the method: as §1
[6] = tested on: Rattus norvegicus; test: Local anesthetic activity in rat assessed as duration of action at 2% administered as base by sciatic nerve block method; format: functional; summary of the method: as §1
[7] = Toxicity in iv dosed mouse; format: organism-based; conditions: in vivo
[8] = tested on: Rattus norvegicus; test: Toxicity in rat at 2% administered as base after 30 mins; format: organism-based; conditions: in vivo, 0.5 h
[9] = tested on: Rattus norvegicus; test: Toxicity in rat at 2% administered as base after 25 mins; format: organism-based; conditions: in vivo
[10] = tested on: Rattus norvegicus; test: Toxicity in rat at 2% administered as base after 40 mins; format: organism-based; conditions: in vivo

CCCN1CCCC2(C1)C(=O)Nc1ccccc12 (configuration not stated) [listing 1 of 2 here]
Activity [1]: Active
Activity [2]: Active

CCN1CCC2(C1)C(=O)Nc1c(C)cccc12 (configuration not stated) [listing 1 of 2 here]
Activity [1]: Active
Activity [2]: Active

CN1CCCCC12C(=O)Nc1ccccc12 (configuration not stated)
Time [3]: 5 min
Time [4]: 3 min
Activity [1]: Active
Activity [2]: Active
Time [5]: 81 min
Time [6]: 97 min
LD50 [7]: 97 mg/kg

CCCN1CCC2(C1)C(=O)Nc1ccccc12.Cl (configuration not stated)
Time [3]: 3 min
Time [4]: 2 min
Time [5]: 66 min
Time [6]: 78 min

CN1CCC2(C1)C(=O)Nc1ccccc12 (configuration not stated)
Time [3]: 11 min
Time [4]: 6 min
Activity [1]: Active
Activity [2]: Active
Time [5]: 56 min
Time [6]: 83 min

CCN1CCCC12C(=O)Nc1ccccc12 (configuration not stated)
Time [3]: 6 min
Time [4]: 5 min
Activity [1]: Active
Activity [2]: Active
Time [5]: 83 min
Time [6]: 107 min
LD50 [7]: 119 mg/kg

CCN1CCC2(C1)C(=O)Nc1ccccc12 (configuration not stated)
Time [3]: 4 min
Time [4]: 3 min
Activity [1]: Active
Activity [2]: Active
Time [5]: 67 min
Time [6]: 85 min
LD50 [7]: 38 mg/kg

CCN1CCC2(CC1)C(=O)Nc1ccccc12
Time [3]: 6 min
Time [4]: 5 min
Activity [1]: Active
Activity [2]: Active
Time [5]: 86 min
Time [6]: 120 min
LD50 [7]: 53 mg/kg

CCCN1CCCC2(C1)C(=O)Nc1ccccc12.O=S(=O)(O)O (configuration not stated)
Time [3]: 6 min
Time [4]: 4 min
Time [5]: 75 min
Time [6]: 95 min

CCN(CC)CC(=O)Nc1c(C)cccc1C [LIDOCAINE]
Time [4]: 1 min
Activity [1]: Active
Activity [2]: Active
Time [6]: 141 min

CCN1CCC2(C1)C(=O)Nc1c(C)cccc12.Cl (configuration not stated)
Time [3]: 3 min
Time [4]: 2 min
Time [5]: 93 min
Activity [8]: Toxic

CCCN1CCC2(C1)C(=O)Nc1ccccc12 (configuration not stated) [listing 1 of 2 here]
LD50 [7]: 25 mg/kg

CCCN1CCC2(C1)C(=O)Nc1ccccc12 (configuration not stated) [listing 2 of 2 here]
Activity [1]: Active
Activity [2]: Active

CCCN1CCCC2(C1)C(=O)Nc1ccccc12 (configuration not stated) [listing 2 of 2 here]
LD50 [7]: 41 mg/kg

CCN1CCC2(CC1)C(=O)Nc1c(C)cccc12
Time [3]: 3 min
Time [4]: 3 min
Activity [1]: Active
Activity [2]: Active
Time [5]: 108 min
Activity [9]: Toxic
Activity [10]: Toxic
LD50 [7]: 21 mg/kg

CCN1CCC2(C1)C(=O)Nc1c(C)cccc12 (configuration not stated) [listing 2 of 2 here]
LD50 [7]: 23 mg/kg

From ChEMBL document CHEMBL3271956, “Oxindole-3-spiropyrrolidines and -piperidines. Synthesis and local anesthetic activity” (J Med Chem, 1976)
